Active and inactive are the calls of the source.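 The calls were made as follows: active = compounds lowering viability with an AC50 at or under ten times their top valid dose; inconclusive = flat curve with 30 to 70% viability loss, or poor fit; inactive = flat near zero, weak potency, or rising signal.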
Test system: not listed separately
Assay: cytotoxicity toward BJeHLT cells – cell-based, dry powder, set 2, counter-screen for Ras selective lethality project, dose response (AID 493093)
Settings: BJeHLT fibroblasts viability, Alamar Blue fluorescence, 48 h; at 48 µM (top of the series)
How it was run: (§1)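 Signal: Alamar Blue conversion fluorescence, excitation 544 nm, emission 590 nm | Material: BJeHLT fibroblasts, BJ cells transformed with hTERT, SV40 LT and ST | Input: 1000 cells/well | Schedule: 48 h compound treatment at 37 °C, ~16 h dye incubation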

SMILES	activity change, negative = loss of viability
Cc1onc(C(=O)N2CCN(C(c3ccccc3)c3ccccc3)CC2)c1N	-0.577% (inactive)
CC(=O)Nc1c(C(=O)N2CCN(C(c3ccccc3)c3ccccc3)CC2)noc1C	8.25% (inactive)
O=C(c1noc2ccccc12)N1CCN(C(c2ccccc2)c2ccccc2)CC1	15.4% (inactive)
Cc1onc(C(=O)N2CCN(C(c3ccncc3)c3ccncc3)CC2)c1[N+](=O)[O-]	-2.93% (inactive)
Cc1onc(C(=O)NCCNC(c2ccccc2)c2ccccc2)c1[N+](=O)[O-]	-11.4% (inactive)
Cc1onc(C(=O)N2CCN(C(c3ccccc3)c3ccccc3)CC2)c1C	18.4% (inactive)
Cc1oc(C)c(C(=O)N2CCN(C(c3ccccc3)c3ccccc3)CC2)c1C	19.3% (inactive)
Cc1ccc(C(=O)N2CCN(C(c3ccccc3)c3ccccc3)CC2)c([N+](=O)[O-])c1	13% (inactive)
Cc1onc(C(=O)N2CCN(C(c3ccccc3)c3ccccc3)CC2)c1Br	15.1% (inactive)
CC(C)c1onc(C(=O)N2CCN(C(c3ccccc3)c3ccccc3)CC2)c1[N+](=O)[O-]	10% (inactive)
Cc1onc(C(=O)N2CCN(C(c3ccccc3)c3ccccc3)CC2)c1NS(C)(=O)=O	7.7% (inactive)
O=[N+]([O-])c1ccc(CN2CCN(C(c3ccccc3)c3ccccc3)CC2)o1	-7.38% (inactive)

Same assay, conditions: BJeHLT fibroblasts viability, Alamar Blue fluorescence, 48 h; at 68 µM (top of the series)

SMILES	activity change, negative = loss of viability
Cc1cc(C(=O)N2CCN(Cc3ccccc3)CC2)no1	1.07% (inactive)
Cc1onc(C(=O)N2CCOCC2)c1[N+](=O)[O-]	1.06% (inactive)
Cc1onc(C(=O)N2CCN(Cc3ccccc3)CC2)c1[N+](=O)[O-]	4.74% (inactive)
COc1ccccc1N1CCN(C(=O)c2noc(C)c2[N+](=O)[O-])CC1	7.12% (inactive)
Cc1onc(C(=O)NCc2ccc(F)cc2)c1[N+](=O)[O-]	10.9% (inactive)
CCOC(=O)N1CCN(C(=O)c2noc(C)c2[N+](=O)[O-])CC1	6.37% (inactive)

Test system: BJeHLT fibroblasts viability, Alamar Blue fluorescence, 48 h
Assay: as above
Settings: not given
How it was run: as §1

SMILES	AC50
Cc1onc(C(=O)N2CCN(C(c3ccccn3)c3ccccn3)CC2)c1[N+](=O)[O-]	> 47.6 µM (inactive)
O=C(NCCNC(c1ccccc1)c1ccccc1)c1ccc([N+](=O)[O-])o1	3.35 µM
Cc1onc(C(=O)N2CCN(C(c3ccc(Cl)cc3)c3ccc(Cl)cc3)CC2)c1[N+](=O)[O-]	0.272 µM
O=C(c1ccc([N+](=O)[O-])o1)N1CCN(C(c2ccccc2)c2ccccc2)CC1	18.9 µM
Cc1onc(C(=O)N2CCCN(C(c3ccccc3)c3ccccc3)CC2)c1[N+](=O)[O-]	2.79 µM
Cc1onc(C(=O)N2CCN(C(c3ccccc3)c3ccccc3)CC2)c1[N+](=O)[O-]	4.97 µM
O=C(c1ccc([N+](=O)[O-])o1)N1CCN(C(c2ccc(F)cc2)c2ccc(F)cc2)CC1	12.1 µM
Cc1onc(C(=O)N2CCN(C(c3ccccc3)c3ccc(Cl)cc3)CC2)c1[N+](=O)[O-] (stereo not given)	0.51 µM
COc1ccc(C(c2ccc(OC)cc2)N2CCN(C(=O)c3ccc([N+](=O)[O-])o3)CC2)cc1	6.85 µM
O=C(c1ccc([N+](=O)[O-])o1)N1CCCN(C(c2ccccc2)c2ccccc2)CC1	46.2 µM
COc1ccc(C(c2ccc(OC)cc2)N2CCN(C(=O)c3noc(C)c3[N+](=O)[O-])CC2)cc1	5.32 µM
Cc1onc(C(=O)N2CCN(C(c3ccc(F)cc3)c3ccc(F)cc3)CC2)c1[N+](=O)[O-]	0.757 µM
